ChEMBL document CHEMBL3526073, “Hydralazine as a selective probe inactivator of aldehyde oxidase in human hepatocytes: estimation of the contribution of aldehyde oxidase to metabolic clearance” (Drug Metab Dispos, 2012)

Experiments:
[1] = Drug level in cryopreserved human hepatocytes assessed as CYP450-mediated metabolite formation treated with 20 uM of zaleplon after 30 mins by LC-MS/MS analysis; format: ADME, cell-based, Hepatocyte; settings: 0.5 h
Procedure, shortened: (§1)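 Pooled cryopreserved human hepatocytes (five-donor pool, viability >80%) in Williams E medium, preincubated 30 min at 37°C under O2/CO2 (95/5). Zaleplon 20 μM final, with hydralazine 0–200 μM or 1-aminobenzotriazole 0–1.5 mM co-added, incubated 30 min. Reaction stopped with cold acetonitrile containing internal standard. Oxozaleplon (AO product) and desethylzaleplon (CYP product) measured by LC-MS/MS and expressed as percent of control.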

[2] = target: T1, Aldehyde oxidase (Homo sapiens, UniProt Q06278); settings: hepatocytes, 2 h, 10 µM
T1 sequence (Q06278 whole entry): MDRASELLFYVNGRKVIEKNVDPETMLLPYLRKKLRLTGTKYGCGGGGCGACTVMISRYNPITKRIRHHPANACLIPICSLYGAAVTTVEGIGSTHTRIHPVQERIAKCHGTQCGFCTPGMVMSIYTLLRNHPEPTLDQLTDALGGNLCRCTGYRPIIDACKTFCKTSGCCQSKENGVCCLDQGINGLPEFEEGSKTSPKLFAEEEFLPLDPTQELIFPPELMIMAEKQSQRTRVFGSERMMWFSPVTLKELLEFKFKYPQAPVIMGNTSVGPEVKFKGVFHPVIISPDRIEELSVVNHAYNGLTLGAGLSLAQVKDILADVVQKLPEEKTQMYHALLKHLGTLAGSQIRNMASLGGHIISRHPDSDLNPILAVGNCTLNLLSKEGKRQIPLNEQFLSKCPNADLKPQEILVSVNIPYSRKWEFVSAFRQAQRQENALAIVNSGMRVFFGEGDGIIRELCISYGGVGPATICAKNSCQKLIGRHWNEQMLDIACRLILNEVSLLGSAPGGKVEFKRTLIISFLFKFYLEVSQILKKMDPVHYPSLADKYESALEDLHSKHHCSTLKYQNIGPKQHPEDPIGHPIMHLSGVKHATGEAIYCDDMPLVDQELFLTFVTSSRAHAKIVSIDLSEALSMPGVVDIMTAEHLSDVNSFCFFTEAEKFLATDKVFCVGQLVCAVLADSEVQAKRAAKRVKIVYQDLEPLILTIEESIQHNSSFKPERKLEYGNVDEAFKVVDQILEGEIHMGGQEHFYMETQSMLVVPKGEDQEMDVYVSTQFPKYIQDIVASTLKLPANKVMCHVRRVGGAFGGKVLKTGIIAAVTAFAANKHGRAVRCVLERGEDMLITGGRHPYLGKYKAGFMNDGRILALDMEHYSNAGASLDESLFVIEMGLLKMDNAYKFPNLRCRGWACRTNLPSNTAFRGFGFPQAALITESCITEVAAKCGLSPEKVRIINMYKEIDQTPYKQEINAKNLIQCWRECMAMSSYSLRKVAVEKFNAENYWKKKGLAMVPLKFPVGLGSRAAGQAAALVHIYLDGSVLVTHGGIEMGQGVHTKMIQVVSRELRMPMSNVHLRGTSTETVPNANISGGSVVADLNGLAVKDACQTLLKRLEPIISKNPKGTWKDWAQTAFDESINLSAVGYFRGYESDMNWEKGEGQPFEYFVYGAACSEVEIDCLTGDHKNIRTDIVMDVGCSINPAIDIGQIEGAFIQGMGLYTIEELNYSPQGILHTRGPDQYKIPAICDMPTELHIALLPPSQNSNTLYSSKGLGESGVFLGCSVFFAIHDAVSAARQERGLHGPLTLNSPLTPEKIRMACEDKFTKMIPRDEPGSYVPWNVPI

[3] = target: T1, Aldehyde oxidase; settings: hepatocytes, 2 h, 10 µM; remark: listed apart in the source
[4] = target: T1, Aldehyde oxidase; assay: Drug metabolism in cryopreserved human hepatocytes assessed as aldehyde oxidase-mediated formation of oxozaleplon at 50 uM after 30 mins by LC-MS/MS analysis; format: ADME, cell-based, Hepatocyte; settings: 0.5 h
[5] = Drug metabolism in cryopreserved human hepatocytes assessed as CYP450-mediated formation of desethylzaleplon at 50 uM after 30 mins by LC-MS/MS analysis; format: ADME, cell-based, Hepatocyte; settings: 0.5 h
[6] = Drug metabolism in cryopreserved human hepatocytes assessed as CYP450-mediated formation of desethylzaleplon at 20 uM after 30 mins by LC-MS/MS analysis in presence of 25 uM of hydralazine; format: ADME, cell-based, Hepatocyte; settings: 0.5 h; procedure, shortened: as §1
[7] = Drug metabolism in cryopreserved human hepatocytes assessed as CYP450-mediated formation of desethylzaleplon at 20 uM after 30 mins by LC-MS/MS analysis in presence of 50 uM hydralazine; format: ADME, cell-based, Hepatocyte; settings: 0.5 h; procedure, shortened: as §1
[8] = target: T1, Aldehyde oxidase; assay: Drug metabolism in cryopreserved human hepatocytes assessed as aldehyde oxidase-mediated formation of oxozaleplon at 20 uM after 30 mins by LC-MS/MS analysis in presence of 1.5 mM of 1-aminobenzotriazole; format: ADME, cell-based, Hepatocyte; settings: 0.5 h; procedure, shortened: as §1
[9] = target: T1, Aldehyde oxidase; assay: Inhibition of aldehyde oxidase in human liver cytosol assessed as production of oxozoniporide
[10] = target: T1, Aldehyde oxidase; assay: Drug metabolism in cryopreserved human hepatocytes assessed as aldehyde oxidase-mediated formation of oxozaleplon at 20 uM after 30 mins by LC-MS/MS analysis; format: ADME, cell-based, Hepatocyte; settings: 0.5 h; procedure, shortened: as §1
[11] = Drug metabolism in cryopreserved human hepatocytes assessed as CYP450-mediated formation of desethylzaleplon at 20 uM after 30 mins by LC-MS/MS analysis; format: ADME, cell-based, Hepatocyte; settings: 0.5 h; procedure, shortened: as §1
[12] = target: T2, CYP1A2 (Homo sapiens, UniProt P05177); assay: Inhibition of CYP1A2 in human liver microsomes assessed as residual activity using phenacetin as substrate at 50 uM relative to control; settings: probe phenacetin
T2 sequence (P05177 whole entry): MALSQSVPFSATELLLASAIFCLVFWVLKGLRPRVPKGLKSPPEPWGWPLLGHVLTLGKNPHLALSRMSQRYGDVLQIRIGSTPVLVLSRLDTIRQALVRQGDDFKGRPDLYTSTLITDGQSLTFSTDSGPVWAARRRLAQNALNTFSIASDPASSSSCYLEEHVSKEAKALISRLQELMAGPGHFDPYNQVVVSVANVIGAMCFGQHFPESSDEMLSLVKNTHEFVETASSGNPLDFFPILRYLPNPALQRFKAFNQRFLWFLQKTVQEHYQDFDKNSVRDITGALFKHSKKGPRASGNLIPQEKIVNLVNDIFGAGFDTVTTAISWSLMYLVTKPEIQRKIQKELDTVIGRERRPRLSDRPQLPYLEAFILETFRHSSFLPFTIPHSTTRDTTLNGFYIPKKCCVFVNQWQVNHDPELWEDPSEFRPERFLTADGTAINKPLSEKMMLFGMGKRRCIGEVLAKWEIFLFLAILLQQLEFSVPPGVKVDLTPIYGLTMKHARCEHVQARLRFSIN

[13] = target: T3, CYP2C8 (Homo sapiens, UniProt P10632); assay: Inhibition of CYP2C8 in human liver microsomes assessed as residual activity using paclitaxel as substrate at 50 uM relative to control; settings: probe paclitaxel
T3 sequence (P10632 whole entry): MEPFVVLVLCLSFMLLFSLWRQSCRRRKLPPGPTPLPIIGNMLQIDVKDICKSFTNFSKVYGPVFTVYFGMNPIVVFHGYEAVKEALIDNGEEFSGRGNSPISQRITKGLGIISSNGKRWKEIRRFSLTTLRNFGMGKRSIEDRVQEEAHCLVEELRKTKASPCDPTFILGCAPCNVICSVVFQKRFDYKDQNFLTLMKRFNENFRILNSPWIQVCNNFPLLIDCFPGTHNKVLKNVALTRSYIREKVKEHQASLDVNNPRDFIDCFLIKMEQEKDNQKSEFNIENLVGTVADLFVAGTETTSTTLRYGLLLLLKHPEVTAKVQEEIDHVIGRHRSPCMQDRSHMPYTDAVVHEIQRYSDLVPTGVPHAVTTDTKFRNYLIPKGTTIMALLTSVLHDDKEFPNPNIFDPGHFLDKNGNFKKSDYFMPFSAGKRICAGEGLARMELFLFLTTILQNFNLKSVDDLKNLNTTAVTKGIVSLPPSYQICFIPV

[14] = target: T4, CYP2C9 (Homo sapiens, UniProt P11712); assay: Inhibition of CYP2C9 in human liver microsomes assessed as residual activity using diclofenac as substrate at 50 uM relative to control; settings: probe diclofenac
T4 sequence (P11712 whole entry): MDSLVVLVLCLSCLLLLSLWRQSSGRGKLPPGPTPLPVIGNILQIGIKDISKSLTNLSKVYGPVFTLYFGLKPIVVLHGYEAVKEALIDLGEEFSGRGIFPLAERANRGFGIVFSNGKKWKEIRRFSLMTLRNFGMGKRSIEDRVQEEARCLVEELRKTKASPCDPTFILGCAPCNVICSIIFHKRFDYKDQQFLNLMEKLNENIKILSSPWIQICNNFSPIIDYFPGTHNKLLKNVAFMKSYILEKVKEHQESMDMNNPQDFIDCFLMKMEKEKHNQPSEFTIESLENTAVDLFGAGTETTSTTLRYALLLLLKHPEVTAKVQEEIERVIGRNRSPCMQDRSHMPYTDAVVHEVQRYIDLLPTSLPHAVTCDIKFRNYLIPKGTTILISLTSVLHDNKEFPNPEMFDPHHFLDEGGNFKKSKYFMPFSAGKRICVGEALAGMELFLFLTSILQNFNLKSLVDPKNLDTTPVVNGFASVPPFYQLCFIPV

[15] = target: T5, CYP2C19 (Homo sapiens, UniProt P33261); assay: Inhibition of CYP2C19 in human liver microsomes assessed as residual activity using S-mephenytoin as substrate at 50 uM relative to control; settings: probe S-mephenytoin
T5 sequence (P33261 whole entry): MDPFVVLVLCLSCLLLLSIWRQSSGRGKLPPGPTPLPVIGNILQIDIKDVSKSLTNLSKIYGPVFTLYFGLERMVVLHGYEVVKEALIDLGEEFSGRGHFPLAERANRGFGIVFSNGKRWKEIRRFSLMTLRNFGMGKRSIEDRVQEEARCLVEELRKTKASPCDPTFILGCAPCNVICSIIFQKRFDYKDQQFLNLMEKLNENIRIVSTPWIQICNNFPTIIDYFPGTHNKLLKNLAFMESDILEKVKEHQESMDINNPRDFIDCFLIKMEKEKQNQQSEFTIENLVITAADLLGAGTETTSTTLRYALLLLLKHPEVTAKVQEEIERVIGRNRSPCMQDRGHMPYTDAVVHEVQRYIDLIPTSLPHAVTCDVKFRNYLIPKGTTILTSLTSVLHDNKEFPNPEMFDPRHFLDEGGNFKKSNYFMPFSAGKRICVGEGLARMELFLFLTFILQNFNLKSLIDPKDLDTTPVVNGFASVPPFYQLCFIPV

[16] = target: T6, CYP2D6 (Homo sapiens, UniProt P10635); assay: Inhibition of CYP2D6 in human liver microsomes assessed as residual activity using dextromethorphan as substrate at 50 uM relative to control; settings: probe dextromethorphan
T6 sequence (P10635 whole entry): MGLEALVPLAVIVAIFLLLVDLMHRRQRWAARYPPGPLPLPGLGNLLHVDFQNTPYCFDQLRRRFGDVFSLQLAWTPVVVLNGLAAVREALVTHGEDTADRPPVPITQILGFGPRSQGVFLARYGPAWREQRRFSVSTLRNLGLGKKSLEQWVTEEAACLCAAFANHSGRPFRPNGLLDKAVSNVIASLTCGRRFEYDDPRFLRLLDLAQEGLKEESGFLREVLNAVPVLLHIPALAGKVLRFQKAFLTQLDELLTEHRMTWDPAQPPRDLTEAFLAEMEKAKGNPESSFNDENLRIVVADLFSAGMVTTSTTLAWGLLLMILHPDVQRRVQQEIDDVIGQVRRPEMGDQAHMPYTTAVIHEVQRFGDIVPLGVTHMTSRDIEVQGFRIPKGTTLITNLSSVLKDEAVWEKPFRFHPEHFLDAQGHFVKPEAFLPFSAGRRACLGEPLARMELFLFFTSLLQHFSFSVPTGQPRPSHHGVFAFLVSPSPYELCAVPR

[17] = target: T7, CYP3A (Homo sapiens, UniProt P08684+P20815+P24462+Q9HB55); assay: Inhibition of CYP3A in human liver microsomes assessed as residual activity using midazolam as substrate at 50 uM relative to control; settings: probe midazolam
[18] = target: T2, CYP1A2; assay: in vitro; settings: liver microsomes, probe phenacetin
[19] = target: T3, CYP2C8; assay: in vitro; settings: liver microsomes, probe paclitaxel
[20] = target: T4, CYP2C9; assay: in vitro; settings: liver microsomes, probe diclofenac
[21] = target: T5, CYP2C19; assay: in vitro; settings: liver microsomes, probe S-mephenytoin
[22] = target: T6, CYP2D6; assay: in vitro; settings: liver microsomes, probe dextromethorphan
[23] = target: T7, CYP3A; assay: in vitro; settings: liver microsomes, probe midazolam

## CC(=O)Nc1cccc(-c2ccnc3c(C#N)cnn23)c1
[1]
  Drug metabolism: metabolite_detected

## CN(C)CCNC(=O)c1cccc2cc3ccccc3nc12
[2]
  Fm: 0.53
[3]
  Fm: 0.76

## N=C(N)NC(=O)c1cnn(-c2cccc3ncccc23)c1C1CC1 [ZONIPORIDE]
[2]
  Fm: 0.64
[3]
  Fm: 0.55

## CCNC(=O)OC1CCN(c2nncc3cc(OC)c(OC)cc23)CC1 [CARBAZERAN]
[2]
  Fm: 0.49
[3]
  Fm: 0.55

## CCN(C(C)=O)c1cccc(-c2cc(=O)[nH]c3c(C#N)cnn23)c1
[4]
  Drug metabolism: metabolite_not_detected
[5]
  Drug metabolism: metabolite_not_detected

## COc1ccc2c(c1)[C@]13CCCC[C@@H]1[C@H](C2)N(C)CC3 [DEXTROMETHORPHAN]
[3]
  Fm: 0.39

## Cc1ncc2n1-c1ccc(Cl)cc1C(c1ccccc1F)=NC2 [MIDAZOLAM]
[2]
  Fm: 0.08
[3]
  Fm: 0.05

## CCN(C(C)=O)c1cccc(-c2ccnc3c(C#N)cnn23)c1 [ZALEPLON]
[6]
  Drug metabolism: metabolite_detected
[7]
  Drug metabolism: metabolite_not_detected
[8]
  Drug metabolism: metabolite_detected
[9]
  Ki: 83 µM
[9]; human, liver cytosol
  kinact: 0.00105 s⁻¹
[10]
  Drug metabolism: metabolite_detected
[11]
  Drug metabolism: metabolite_detected
[2]
  Fm: 0.7
[3]
  Fm: 0.56

## CC[C@H]1OC(=O)[C@H](C)C(=O)[C@H](C)[C@@H](O[C@@H]2O[C@H](C)C[C@H](N(C)C)[C@H]2O)[C@](C)(OC)C[C@@H](C)C(=O)[C@H](C)[C@H]2N(C3CN([C@H](C)c4ccnc5ncccc45)C3)C(=O)O[C@]12C
[3]
  Fm: 0.61

## Nc1nc(OCc2ccccc2)c2[nH]cnc2n1 [6-O-BENZYLGUANINE]
[3]
  Fm: 0.83

## NNc1nncc2ccccc12 [HYDRALAZINE]
[12]
  activity at 50 µM: 89%
[13]
  activity at 50 µM: 95%
[14]
  activity at 50 µM: 95%
[15]
  activity at 50 µM: 90%
[16]
  activity at 50 µM: 77%
[17]
  activity at 50 µM: 76%
[18]
  activity at 25 µM: 100%
[19]
  activity at 25 µM: 108%
[20]
  activity at 25 µM: 105%
[21]
  activity at 25 µM: 103%
[22]
  activity at 25 µM: 92%
[23]
  activity at 25 µM: 98%
